Laboratory results: ChEMBL document CHEMBL4052582, “A Versatile Method to Determine the Cellular Bioavailability of Small-Molecule Inhibitors” (J Med Chem, 2017)

What was measured:
[1] = Drug uptake in human MDA-MB-231 cells after 6 hrs in presence of 5% FBS by HPLC-MS analysis; format: ADME, cell-based; conditions: mda-mb-231, 6 h
Summary of the method: (§1)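 MDA-MB-231 cells at ~70% confluency in T-25 flasks, incubated 6 h at 37 °C with inhibitor in DMEM containing the stated FBS (0.02% DMSO). Parallel 6 h incubation at 4 °C in cold DMEM used to measure nonspecific cell-bound amount. Accurate intracellular moles = 37 °C value minus 4 °C value. Extraction with MeCN/MeOH 1:1, HPLC quantification, corrected for extraction efficiency. Triplicate.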

[2] = Retention time of the compound by HPLC/DAD analysis
Summary of the method: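 Agilent HPLC with DAD, detection at 254/355 nm or 235/355 nm. Kromasil C18 column (4.6 × 250 mm), 20 μL injection. Gradient from H2O (0.1% TFA) to 50:50 MeCN over 0–18 min, then to 100% MeCN by 20 min, held to 25 min, at 1.5 mL/min.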

[3] = Stability in human MDA-MB-231 cells at 2 uM after 72 hrs by HPLC-MS analysis; format: ADME, cell-based; conditions: mda-mb-231, 72 h
Summary of the method: (§2)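 Time course: inhibitor added to ~70%-confluent MDA-MB-231 cells in T-25 flasks, in 5 mL DMEM plus FBS (0.02% DMSO), incubated at 37 °C for 3–72 h. At each time point cells washed with cold PBS and extracted with cold MeCN/MeOH 1:1 overnight at 4 °C. Intracellular moles per million cells determined by HPLC calibration.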

[4] = Stability of the compound in DMEM medium assessed as parent compound remaining at 100 uM after 72 hrs in absence of 10% FBS by HPLC method
Summary of the method: (§3)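 Compound added at 100 μM final (0.02% v/v DMSO) to 5 mL DMEM with or without 10% FBS in T-25 flasks, no cells; incubated 37 °C in CO2 incubator for 3–72 h. Aliquots drawn at each time point and analysed by HPLC; parent remaining taken from chromatogram AUC relative to starting time point. Triplicate.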

[5] = Drug uptake in human MDA-MB-231 cells assessed per million cells preincubated for 6 hrs followed by trypsin-EDTA digestion for 2 mins measured after overnight incubation at 4 degC by HPLC-MS analysis; format: ADME, cell-based; conditions: mda-mb-231, 2 min
Summary of the method: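 After 6 h inhibitor exposure at 37 °C, MDA-MB-231 cells washed three times with ice-cold PBS, detached with 0.25% trypsin/1 mM EDTA in PBS for 2 min at 37 °C, resuspended in cold DMEM, washed once in ice-cold PBS, extracted with cold MeCN/MeOH 1:1, HPLC quantified; triplicate, mean ± SD divided by extraction efficiency.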

[6] = Drug uptake in human MDA-MB-231 cells assessed as extracted concentration at 20 uM after 24 hrs by HPLC-MS analysis; format: ADME, cell-based; conditions: mda-mb-231, 24 h
Summary of the method: (§4)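 MDA-MB-231 cells at ~70% confluency in T-25 flasks exposed to a range of inhibitor input concentrations in DMEM with FBS, 0.02% DMSO, 37 °C, 24 h; cold PBS washes, overnight MeCN/MeOH 1:1 extraction at 4 °C, HPLC quantification against calibration curves with extraction-efficiency correction.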

[7] = Stability of the compound in DMEM medium assessed as parent compound remaining at 100 uM after 72 hrs in presence of 10% FBS by HPLC method
Summary of the method: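 Compound at 100 μM final (0.02% DMSO) in 5 mL DMEM with or without 10% FBS, cell-free in T-25 flasks, 37 °C in CO2 incubator for 3–72 h. Aliquots analysed by HPLC. Percent remaining derived from chromatogram AUC relative to starting time point. Triplicate.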

[8] = Apparent permeability at 200 uM after 5 hrs by PAMPA; format: physicochemical
Summary of the method: (§5)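 Artificial membrane of 1% egg lecithin in n-dodecane on a filter plate; compound at 200 μM on donor side, 5 h at room temperature; compound quantified by HPLC/DAD; percent transport and apparent permeability calculated from previously published equations.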

[9] = Drug accumulation in human MDA-MB-231 cells at 2 uM in presence of 5% FBS after 24 hrs incubation by HPLC-MS analysis; format: ADME, cell-based; conditions: mda-mb-231, 24 h
Summary of the method: (§6)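 MDA-MB-231 cells grown in T-25 flasks in DMEM/10% FBS to ~70% confluency, then given fresh DMEM with the stated FBS plus inhibitor (0.02% DMSO final), 37 °C, 24 h. Cells washed with cold PBS ×3, extracted overnight at 4 °C with cold MeCN/MeOH 1:1, centrifuged, quantified by HPLC against calibration curves, corrected for dilution, cell number and solvent extraction efficiency; nmol per million cells; triplicate, mean ± SD.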

[10] = Drug uptake in human MDA-MB-231 cells assessed as extracted concentration at 2 uM after 24 hrs by HPLC-MS analysis; format: ADME, cell-based; conditions: mda-mb-231, 24 h; summary of the method: as §4
[11] = Drug uptake in human MDA-MB-231 cells assessed per million cells at 2 uM in presence of 5% FBS after 24 hrs incubation by HPLC-MS analysis; format: ADME, cell-based; conditions: mda-mb-231, 24 h; summary of the method: as §6
[12] = Drug uptake in human MDA-MB-231 cells assessed as extracted concentration at 0.2 uM after 24 hrs by HPLC-MS analysis; format: ADME, cell-based; conditions: mda-mb-231, 24 h; summary of the method: as §4
[13] = Permeability assessed as drug transport at 200 uM after 5 hrs by PAMPA; format: physicochemical; summary of the method: as §5
[14] = Drug uptake in human MDA-MB-231 cells assessed as cell bound drug level per million cells at 2 uM in presence of 5% FBS after 6 hrs at 4 degC by HPLC-MS analysis; format: ADME, cell-based; conditions: mda-mb-231, 6 h
Summary of the method: (§7)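 Confluent (~70%) MDA-MB-231 cells given inhibitor in 5 mL cold DMEM with 0.02% DMSO (10% FBS for BRD-targeting inhibitors, 5% FBS for β-catenin/BCL9 inhibitors), held at 4 °C for 6 h; then washed, extracted overnight at 4 °C in MeCN/MeOH 1:1, HPLC quantified; triplicate, mean ± SD divided by solvent extraction efficiency.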

[15] = Drug uptake in human MDA-MB-231 cells assessed as non specific binding with culture plate at 2 uM in presence of 5% FBS after 6 hrs at 4 degC by HPLC-MS analysis; format: ADME, cell-based; conditions: mda-mb-231, 6 h
[16] = test system: MDA-MB-231; assay: Antiproliferative activity against human MDA-MB-231 cells after 72 hrs by MTS assay; format: functional, cell-based; conditions: MDA-MB-231, 72 h
[17] = Drug uptake in human MDA-MB-231 cells assessed per million cells preincubated for 6 hrs followed by solvent addition measured after overnight incubation at 4 degC by HPLC-MS analysis; format: ADME, cell-based; conditions: mda-mb-231, 6 h
[18] = Solubility of the compound in DMEM medium up to 200 uM; format: physicochemical
[19] = Drug uptake in human MDA-MB-231 cells assessed as intracellular concentration at 0.0103 umol in presence of 5% FBS after 24 hrs by HPLC-MS analysis; format: ADME, cell-based; conditions: mda-mb-231, 24 h; summary of the method: as §6
[20] = Drug uptake in human MDA-MB-231 cells assessed per million cells at 2 uM in presence of 1% FBS after 24 hrs incubation by HPLC-MS analysis; format: ADME, cell-based; conditions: mda-mb-231, 24 h; summary of the method: as §6
[21] = Drug uptake in human MDA-MB-231 cells after 6 hrs in presence of 10% FBS by HPLC-MS analysis; format: ADME, cell-based; conditions: mda-mb-231, 6 h; summary of the method: as §1
[22] = Drug uptake in human MDA-MB-231 cells assessed per million cells at 10 uM in presence of 1% FBS after 24 hrs incubation by HPLC-MS analysis; format: ADME, cell-based; conditions: mda-mb-231, 24 h; summary of the method: as §6
[23] = Stability in human MDA-MB-231 cells at 10 uM after 72 hrs by HPLC-MS analysis; format: ADME, cell-based; conditions: mda-mb-231, 72 h; summary of the method: as §2
[24] = Drug uptake in human MDA-MB-231 cells assessed per million cells at 10 uM in presence of 5% FBS after 6 hrs at 4 degC by HPLC-MS analysis; format: ADME, cell-based; conditions: mda-mb-231, 6 h; summary of the method: as §7
[25] = Drug uptake in human MDA-MB-231 cells assessed as extracellular concentration at 0.065 umol in presence of 10% FBS after 24 hrs by HPLC-MS analysis; format: ADME, cell-based; conditions: mda-mb-231, 24 h
Summary of the method: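 MDA-MB-231 cells incubated 24 h at 37 °C with inhibitor in 5 mL DMEM with the stated FBS. Media plus cold PBS washes pooled, dried; cells extracted with MeCN/MeOH 1:1; HPLC peak areas of both fractions compared by mass balance with the input moles added to medium.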

[26] = Drug uptake in human MDA-MB-231 cells assessed as extracted concentration at 1 uM after 24 hrs by HPLC-MS analysis; format: ADME, cell-based; conditions: mda-mb-231, 24 h; summary of the method: as §4
[27] = Drug uptake in human MDA-MB-231 cells assessed as extracted concentration at 10 uM after 24 hrs by HPLC-MS analysis; format: ADME, cell-based; conditions: mda-mb-231, 24 h; summary of the method: as §4
[28] = Drug uptake in human MDA-MB-231 cells assessed per million cells at 10 uM in presence of 10% FBS after 24 hrs incubation by HPLC-MS analysis; format: ADME, cell-based; conditions: mda-mb-231, 24 h; summary of the method: as §6
[29] = Stability of the compound in DMEM medium assessed as parent compound remaining at 100 uM after 24 hrs in presence of 10% FBS by HPLC method; summary of the method: as §3
[30] = Drug accumulation in human MDA-MB-231 cells at 10 uM in presence of 10% FBS after 24 hrs incubation by HPLC-MS analysis; format: ADME, cell-based; conditions: mda-mb-231, 24 h; summary of the method: as §6
[31] = Drug uptake in human MDA-MB-231 cells assessed as extracted concentration at 100 uM after 24 hrs by HPLC-MS analysis; format: ADME, cell-based; conditions: mda-mb-231, 24 h; summary of the method: as §4
[32] = Drug uptake in human MDA-MB-231 cells assessed per million cells at 10 uM in presence of 5% FBS after 24 hrs incubation by HPLC-MS analysis; format: ADME, cell-based; conditions: mda-mb-231, 24 h; summary of the method: as §6
[33] = Drug uptake in human MDA-MB-231 cells assessed as intracellular concentration at 0.065 umol in presence of 10% FBS after 24 hrs by HPLC-MS analysis; format: ADME, cell-based; conditions: mda-mb-231, 24 h; summary of the method: as §6

Cl.Cl.O=C(Nc1ccc(O[C@H]2CCNC2)c(-c2ccc(F)cc2)c1)c1ccc(O[C@H]2CCNC2)c(-c2ccc(F)c(F)c2)c1
Drug uptake [1]: Dose-dependent effect
Retention time [2]: 15.8 min
Stability [3]: Stable
Stability [4]: 47%
Drug uptake [5]: 5.5 nmol
Drug uptake [6]: 0.128 µM
Stability [7]: 70%
Papp at 5 h, 200 µM [8]: 1.3 nm/s
Drug uptake [9]: 98%
Drug uptake [10]: 0.076 µM
Drug uptake [11]: 6.5 nmol
Drug uptake [12]: 0.022 µM
Drug transport [13]: 0.2%
Drug uptake [14]: 1 nmol
Drug uptake [15]: 4%
IC50 [16]: 2.3 µM
Drug uptake [17]: 6.7 nmol
solubility [18]: Soluble
Drug uptake [19]: 0.0101 µmol
Drug uptake [20]: 6.1 nmol

CC(=O)c1cc(-c2cc(C(=O)NC3CC3)ccc2C)c2ncccn12
Drug uptake [21]: Dose-dependent effect
Drug uptake [22]: 0.069 nmol
Retention time [2]: 16.4 min
Stability [23]: Stable
Stability [4]: 94%
Drug uptake [5]: 0.038 nmol
Drug uptake [24]: 0.025 nmol
Stability [7]: Unstable
Drug uptake [25]: 0.059 µmol
Drug uptake [26]: 0.035 µM
Drug uptake [27]: 0.1 µM
Drug uptake [28]: 0.12 nmol
Stability [29]: 94%
Papp at 5 h, 200 µM [8]: 143 nm/s
Drug uptake [30]: 2%
Drug transport [13]: 32.3%
Drug uptake [14]: 0.085 nmol
Drug uptake [31]: 0.665 µM
Drug uptake [32]: 0.074 nmol
Drug uptake [17]: 0.11 nmol
Drug uptake [33]: 0.0012 µmol
solubility [18]: Soluble
